Data published in ChEMBL document CHEMBL4346654 (Eur J Med Chem, 2019).
pIC50: −log10 of the molar value. ≈ marks a conversion by molar mass, not a printed value.

Legend:
Streptococcus pneumoniae [1] = assay: Bactericidal activity against Streptococcus pneumoniae 07P390 expressing constitutive ermB gene pretreated followed by subculture in absence of compound measured after 24 hrs; type: functional
In short: (§1)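 Isolates were identified by 16S rDNA sequencing. MIC was determined by CLSI-recommended two-fold broth dilution. For MBC, samples from 1–8 fold MIC were transferred to culture medium and subcultured for 24 h without antibiotic.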

Streptococcus pyogenes [2] = assay: Selectivity ratio of MBC to MIC for MLS-resistant Streptococcus pyogenes 01-968 expressing inducible ermB gene; type: functional
In short: (§2)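 MBC/MIC ratio. MIC was measured by CLSI standard two-fold broth dilution. MBC was measured by transferring samples at 1–8 fold MIC to culture medium and subculturing for 24 h without antibiotic. Isolates were identified by 16S rDNA sequencing.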

Haemophilus influenzae [3] = assay: Bactericidal activity against azithromycin-susceptible Haemophilus influenzae ATCC 49247 pretreated followed by subculture in absence of compound measured after 24 hrs; type: functional; in short: as §1
[4] = MRT in Sprague-Dawley rat at 20 mg/kg, po after 0.25 to 24 hrs by LC-MS/MS analysis; type: ADME, organism-based; conditions: in vivo
In short: (§3)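 Male SD rats were given a single 20 mg/Kg oral dose. Blood was sampled at 0.25, 0.5, 1, 2, 4, 6, 8 and 24 h and centrifuged at 2500 g for 5 min at 4 °C. Drug levels were quantified by LC-MS/MS. t1/2, Cmax, Tmax, CL, MRT and AUC were calculated from the concentration–time data.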

Moraxella catarrhalis [5] = assay: Antibacterial activity against erythromycin-susceptible Moraxella catarrhalis 13L332 assessed as reduction in microbial growth by CLSI based two-fold broth dilution method; type: functional
Streptococcus pyogenes [6] = assay: Bactericidal activity against MLS-resistant Streptococcus pyogenes 01-968 expressing inducible ermB gene pretreated followed by subculture in absence of compound measured after 24 hrs; type: functional
In short: (§4)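 MBC assay. Following MIC determination by CLSI standard two-fold broth dilution, samples at 1–8 fold MIC were transferred to fresh culture medium. They were subcultured for 24 h without antibiotic. Isolates were identified by 16S rDNA sequencing. S. aureus ATCC 29213 was used as a control strain.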

[7] = AUCinfinity in Sprague-Dawley rat at 20 mg/kg, po after 0.25 to 24 hrs by LC-MS/MS analysis; type: ADME, organism-based; set-up: dose 20 mg/kg, time infinity, route oral; conditions: Sprague-Dawley, in vivo; in short: as §3
[8] = Half life in Sprague-Dawley rat at 20 mg/kg, po after 0.25 to 24 hrs by LC-MS/MS analysis; type: ADME, organism-based; conditions: in vivo; in short: as §3
Streptococcus pneumoniae [9] = assay: Selectivity ratio of MBC to MIC for penicillin-susceptible Streptococcus pneumoniae PU 09 expressing mef gene; type: functional; in short: as §1
Rattus norvegicus = assay: Ratio of test compound half life to telithromycin half life in Sprague-Dawley rat at 20 mg/kg, po after 0.25 to 24 hrs by LC-MS/MS analysis; type: ADME, organism-based; conditions: in vivo
[10] = Tmax in Sprague-Dawley rat at 20 mg/kg, po after 0.25 to 24 hrs by LC-MS/MS analysis; type: ADME, organism-based; conditions: in vivo; in short: as §3
Cytochrome P450 3A4 = Cytochrome P450 3A4 (Homo sapiens, UniProt P08684); assay: Inhibition of CYP3A4 in human liver microsomes assessed as reduction in metabolite formation using midazolam as substrate incubated for 10 mins in presence of NADPH by HPLC based mass spectrometric method; type: ADME
Sequence of Cytochrome P450 3A4 (P08684 whole entry): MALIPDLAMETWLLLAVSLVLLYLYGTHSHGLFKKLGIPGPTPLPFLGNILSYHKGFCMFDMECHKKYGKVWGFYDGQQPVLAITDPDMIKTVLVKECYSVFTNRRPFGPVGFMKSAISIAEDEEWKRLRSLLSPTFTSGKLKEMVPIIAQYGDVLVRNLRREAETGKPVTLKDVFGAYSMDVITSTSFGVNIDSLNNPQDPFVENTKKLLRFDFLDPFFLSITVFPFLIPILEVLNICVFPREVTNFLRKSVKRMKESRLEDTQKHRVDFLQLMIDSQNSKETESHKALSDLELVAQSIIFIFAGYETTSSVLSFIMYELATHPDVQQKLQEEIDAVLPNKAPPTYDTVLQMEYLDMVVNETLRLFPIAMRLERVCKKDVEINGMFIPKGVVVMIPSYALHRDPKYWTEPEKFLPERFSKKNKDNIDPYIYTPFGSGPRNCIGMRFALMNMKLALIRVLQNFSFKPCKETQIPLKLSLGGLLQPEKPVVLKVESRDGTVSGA
In short: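 Human liver microsome CYP3A4 with midazolam substrate in 0.1 M potassium phosphate buffer was prewarmed at 37 °C for 5 min. Compound and 25 mM NADPH solution (stock) were added, then incubated at 37 °C for 10 min. Ketoconazole served as the positive inhibitor. Metabolite was measured by UPLC–triple quadrupole MS as the metabolite/internal standard peak area ratio, and IC50 was derived by curve fitting.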

Moraxella catarrhalis [11] = assay: Bactericidal activity against erythromycin-susceptible Moraxella catarrhalis 13L332 pretreated followed by subculture in absence of compound measured after 24 hrs; type: functional; in short: as §1
Staphylococcus aureus [12] = assay: Bactericidal activity against MLS/methicillin-resistant Staphylococcus aureus PU 32 expressing inducible ermA gene pretreated followed by subculture in absence of compound measured after 24 hrs; type: functional; in short: as §4
Streptococcus pyogenes [13] = assay: Antibacterial activity against MLS-resistant Streptococcus pyogenes 01-968 expressing inducible ermB gene assessed as reduction in microbial growth by CLSI based two-fold broth dilution method; type: functional
Streptococcus pneumoniae [14] = assay: Bactericidal activity against erythromycin-susceptible Streptococcus pneumoniae ATCC49619 pretreated followed by subculture in absence of compound measured after 24 hrs; type: functional; in short: as §1
[15] = Ratio of test compound MRT to telithromycin MRT in Sprague-Dawley rat at 20 mg/kg, po after 0.25 to 24 hrs by LC-MS/MS analysis; type: ADME, organism-based; conditions: in vivo
[16] = Cmax in Sprague-Dawley rat at 20 mg/kg, po after 0.25 to 24 hrs by LC-MS/MS analysis; type: ADME, organism-based; set-up: dose 20 mg/kg, route oral; conditions: in vivo; in short: as §3
Streptococcus pyogenes [17] = assay: Selectivity ratio of MBC to MIC for MLS-resistant Streptococcus pyogenes 12-206 expressing constitutive ermA gene; type: functional; in short: as §2
Streptococcus pneumoniae [18] = assay: Antibacterial activity against Streptococcus pneumoniae 07P390 expressing constitutive ermB gene assessed as reduction in microbial growth by CLSI based two-fold broth dilution method; type: functional
[19] = Systemic plasma clearance in Sprague-Dawley rat at 20 mg/kg, po after 0.25 to 24 hrs by LC-MS/MS analysis; type: ADME, organism-based; in short: as §3
Haemophilus influenzae [20] = assay: Selectivity ratio of MBC to MIC for azithromycin-susceptible Haemophilus influenzae ATCC 49247; type: functional; in short: as §1
Staphylococcus aureus [21] = assay: Selectivity ratio of MBC to MIC for MLS/methicillin-resistant Staphylococcus aureus PU 32 expressing inducible ermA gene; type: functional; in short: as §2
Staphylococcus aureus [22] = assay: Antibacterial activity against MLS-resistant Staphylococcus aureus PU 20 expressing constitutive ermC gene assessed as reduction in microbial growth by CLSI based two-fold broth dilution method; type: functional
Streptococcus pyogenes [23] = assay: Bactericidal activity against Streptococcus pyogenes 12-207 expressing mef gene pretreated followed by subculture in absence of compound measured after 24 hrs; type: functional; in short: as §1
Streptococcus pyogenes [24] = assay: Antibacterial activity against MLS-resistant Streptococcus pyogenes 12-206 expressing constitutive ermA gene assessed as reduction in microbial growth by CLSI based two-fold broth dilution method; type: functional
Streptococcus pneumoniae [25] = assay: Antibacterial activity against erythromycin-susceptible Streptococcus pneumoniae ATCC49619 assessed as reduction in microbial growth by CLSI based two-fold broth dilution method; type: functional
Moraxella catarrhalis [26] = assay: Selectivity ratio of MBC to MIC for erythromycin-susceptible Moraxella catarrhalis 13L332; type: functional; in short: as §1
Streptococcus pneumoniae [27] = assay: Antibacterial activity against penicillin-susceptible Streptococcus pneumoniae PU 09 expressing mef gene assessed as reduction in microbial growth by CLSI based two-fold broth dilution method; type: functional
Streptococcus pyogenes [28] = assay: Antibacterial activity against Streptococcus pyogenes 12-207 expressing mef gene assessed as reduction in microbial growth by CLSI based two-fold broth dilution method; type: functional
Streptococcus pneumoniae [29] = assay: Bactericidal activity against penicillin-susceptible Streptococcus pneumoniae PU 09 expressing mef gene pretreated followed by subculture in absence of compound measured after 24 hrs; type: functional; in short: as §1
Haemophilus influenzae [30] = assay: Antibacterial activity against azithromycin-susceptible Haemophilus influenzae ATCC 49247 assessed as reduction in microbial growth by CLSI based two-fold broth dilution method; type: functional
Streptococcus pyogenes [31] = assay: Bactericidal activity against MLS-resistant Streptococcus pyogenes 12-206 expressing constitutive ermA gene pretreated followed by subculture in absence of compound measured after 24 hrs; type: functional; in short: as §4
[32] = AUC (0 to t) in Sprague-Dawley rat at 20 mg/kg, po after 0.25 to 24 hrs by LC-MS/MS analysis; type: ADME, organism-based; set-up: time upper 24 hr, dose 20 mg/kg, time lower 0.25 hr, route oral; conditions: in vivo; in short: as §3
Streptococcus pyogenes [33] = assay: Selectivity ratio of MBC to MIC for Streptococcus pyogenes 12-207 expressing mef gene; type: functional; in short: as §1
Streptococcus pneumoniae [34] = assay: Selectivity ratio of MBC to MIC for Streptococcus pneumoniae 07P390 expressing constitutive ermB gene; type: functional; in short: as §1
Staphylococcus aureus [35] = assay: Antibacterial activity against MLS-resistant Staphylococcus aureus PU 32 expressing inducible ermA gene assessed as reduction in microbial growth by CLSI based two-fold broth dilution method; type: functional
Streptococcus pneumoniae [36] = assay: Selectivity ratio of MBC to MIC for erythromycin-susceptible Streptococcus pneumoniae ATCC49619; type: functional; in short: as §1

Row | Structure (SMILES) | MBC (Streptococcus pneumoniae [1]) | Selectivity ratio (Streptococcus pyogenes [2]) | MBC (Haemophilus influenzae [3]) | MRT [4] | MIC (Moraxella catarrhalis [5]) | MBC (Streptococcus pyogenes [6]) | AUC(0-inf) [7] | half-life [8] | Selectivity ratio (Streptococcus pneumoniae [9]) | Tmax [10] | pIC50 (Cytochrome P450 3A4) | MBC (Moraxella catarrhalis [11]) | MBC (Staphylococcus aureus [12]) | Cmax [16] | Selectivity ratio (Streptococcus pyogenes [17]) | MIC (Streptococcus pneumoniae [18]) | CL/F [19] | Selectivity ratio (Haemophilus influenzae [20]) | Selectivity ratio (Staphylococcus aureus [21]) | MIC (Staphylococcus aureus [22]) | other results
1 | CC[C@H]1OC(=O)[C@@](C)(F)C(=O)[C@H](C)[C@@H](O[C@@H]2O[C@H](C)C[C@H](N(C)C)[C@H]2O)[C@](C)(OC/C=C/c2ccc3c(c2)c(=O)c(C(N)=O)cn3C2CC2)C[C@@H](C)/C(=N\OC)[C@H](C)[C@H]2OC(=O)O[C@@]21C | > 0.062 µg/mL | >8 | 32 µg/mL (≈ 35 µM) | 8.32 h | 0.5 µg/mL | > 0.016 µg/mL | 4770 ng·h/mL | 4.34 h | 1 | 6.67 h | 4.83 | 4 µg/mL (≈ 4.38 µM) | > 2 µg/mL | 369 ng/mL | >8 | ≤ 0.008 µg/mL | 80.8 mL/min/kg | 2 | >8 | > 256 µg/mL | Ratio (Rattus norvegicus): 2.5 to 3.6; MIC (Streptococcus pyogenes [13]): ≤ 0.002 µg/mL; MBC (Streptococcus pneumoniae [14]): ≤ 0.008 µg/mL; Ratio [15]: 2.3 to 2.6; MBC (Streptococcus pyogenes [23]): 0.125 µg/mL (≈ 0.137 µM); MIC (Streptococcus pyogenes [24]): 0.016 µg/mL; MIC (Streptococcus pneumoniae [25]): ≤ 0.008 µg/mL; Selectivity ratio (Moraxella catarrhalis [26]): 8; MIC (Streptococcus pneumoniae [27]): 0.5 µg/mL; MIC (Streptococcus pyogenes [28]): 0.062 µg/mL; MBC (Streptococcus pneumoniae [29]): 0.5 µg/mL (≈ 0.548 µM); MIC (Haemophilus influenzae [30]): 16 µg/mL; MBC (Streptococcus pyogenes [31]): > 0.125 µg/mL; AUC(0-t) [32]: 4600 ng·h/mL; Selectivity ratio (Streptococcus pyogenes [33]): 2; Selectivity ratio (Streptococcus pneumoniae [34]): >8; MIC (Staphylococcus aureus [35]): 0.25 µg/mL
2 | CC[C@H]1OC(=O)[C@H](C)C(=O)[C@H](C)[C@@H](O[C@@H]2O[C@H](C)C[C@H](N(C)C)[C@H]2O)[C@](C)(OC)C[C@@H](C)C(=O)[C@H](C)[C@H]2N(CCCCn3cnc(-c4cccnc4)c3)C(=O)O[C@]12C [TELITHROMYCIN] | 0.125 to 1 µg/mL (≈ 0.154 to 1.23 µM) | >=4 - 8 | 16 µg/mL (≈ 19.7 µM) | 3.27 h | 0.25 µg/mL | 0.016 to 0.125 µg/mL (≈ 0.0197 to 0.154 µM) | 927 ng·h/mL | 1.22 h | 2 - 8 | 2 h | 4.93 | > 2 µg/mL | ≥ 1 µg/mL | 204 ng/mL | >8 | 0.016 to 0.125 µg/mL | 363 mL/min/kg | 4 | >=4 - 8 | > 256 µg/mL | Selectivity ratio (Streptococcus pneumoniae [36]): 1 - 4; MBC (Streptococcus pyogenes [23]): 1 µg/mL (≈ 1.23 µM); MIC (Streptococcus pyogenes [24]): 0.031 µg/mL; Selectivity ratio (Moraxella catarrhalis [26]): >8; MIC (Streptococcus pneumoniae [27]): 0.25 to 0.5 µg/mL; MIC (Streptococcus pyogenes [28]): 0.25 µg/mL; MBC (Streptococcus pneumoniae [29]): 0.5 to 4 µg/mL (≈ 0.616 to 4.93 µM); MIC (Haemophilus influenzae [30]): 4 µg/mL; MBC (Streptococcus pyogenes [31]): > 0.25 µg/mL; AUC(0-t) [32]: 897 ng·h/mL; Selectivity ratio (Streptococcus pyogenes [33]): 4; Selectivity ratio (Streptococcus pneumoniae [34]): >=8; MIC (Staphylococcus aureus [35]): 0.125 to 0.25 µg/mL
